MITF act: activators of MITF-driven TRPM1 promoter activity in SK-MEL-5 cells; SK-MEL-5 TRPM1-promoter luciferase, 24 h; % of positive control, neutral wells = 0; activation, % at 12.5 µM; 300,000 compounds, 0.75% hits; AID 588334;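 active = mean activation of at least 80% with every replicate also reaching 80%; inconclusive = mean reaches 80% but some replicate falls short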;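 also: 0% = neutral control wells and 100% = parthenolide positive control wells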
Cneo AK release: Cryptococcus neoformans lysis via adenylate kinase release; 360,000 compounds, 0.2% hits; AID 651654; lysis activity, % at 15 µM; C. neoformans lysis, adenylate kinase release luminescence, 4 h; normalised: neutral wells 0, clomiphene wells 100;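 active = mean lysis activity across replicates of at least 80%, whatever share of replicates individually reach that level; inactive = mean lysis activity below 80%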
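Assay system: Cryptococcus neoformans yeast cells / Dosing: single-point compound dose / Timing: 4 h at 37 °C static, read 1 h later / Measured by: luminescence of released adenylate kinase using an AK detection reagent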
PGC1a acetyl inh: modulators of PGC1a acetylation | U2OS PGC1a acetylation, AlphaScreen anti-acetyl-lysine; with virally co-expressed GCN5 acetyltransferase | inhibition, % at 15.6 µM | 350,000 compounds, 0.17% hits | AID 651687;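 active = every replicate shows inhibition of at least 40%; inconclusive = mean inhibition at least 40% but some replicate below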;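 also: 0% = neutral control wells and 100% = positive control wells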
Wnt act: activates Wnt/beta-catenin signaling in a reporter cell assay; activator, plate reader; activation, % at 9.35 µM; 300,000 compounds, 1.2% hits; in the data active = activation above about 30%, passing the limit was not always enough; inconclusive = no clear call, values can overlap the other calls;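 also: 0% = neutral control wells and 100% = positive control wells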
Starred values were filed as active, the others as inactive; ? = inconclusive; nt = no result shown. Most compounds without a hit are left out; they make up all but 1.5% or so of the library.

SMILES	MITF act	Cneo AK release	PGC1a acetyl inh	Wnt act
OCCN=Cc1c(O)[nH]c2ccccc12	-2.8	0.6	nt	nt
O=C(Nc1nnc(-c2ccc(Cl)cc2)o1)C1CCCCC1	15.3	0.4	1.0	-0.6
C[C@@H]1CN([C@@H](C)CO)C(=O)c2cc(NC(=O)Nc3cccc4ccccc34)ccc2O[C@@H]1CN(C)C(=O)Nc1ccccc1	nt	107.2*	-2.6	nt
CC(C)(C)NC(=O)c1ccc(Sc2ccccc2)c([N+](=O)[O-])c1	-6.9	nt	80.8*	nt
COc1ccc(CN2C[C@@H](O)COC[C@H]3O[C@H](CC(=O)NCCN4CCCC4)CC[C@@H]32)cc1	nt	2.3	9.9	nt
CC(=O)N(C)C[C@@H]1Oc2cc(C#Cc3cccnc3)ccc2S(=O)(=O)N([C@@H](C)CO)C[C@@H]1C	nt	-6.2	15.1	nt
Cc1ccc(S(=O)(=O)N(C)CC(=O)Nc2cc(C)ccn2)cc1	7.3	nt	-3.2	37.7*
Nc1c(C(=O)NCc2ccc3c(c2)OCO3)nnn1Cc1cccc(F)c1	-6.9	5.2	0.1	1.4
COc1ccc(C2c3ccc4ccccc4c3Oc3ncn(CCCO)c(=N)c32)cc1 (configuration not stated)	nt	0.0	2.4	2.9
C[C@H]1CN([C@@H](C)CO)C(=O)c2cccc(NC(=O)Nc3cccc4ccccc34)c2O[C@H]1CN(C)C(=O)Nc1ccc(C(F)(F)F)cc1	nt	nt	-10.6	nt
CN1CCN(C(=O)C[C@@H]2CC[C@@H]3[C@H](COc4ccc(NC(=O)c5cscn5)cc4C(=O)N3C)O2)CC1	nt	-1.7	-0.8	nt
O=C1CC(c2cccs2)Sc2nc3ccccc3n21 (configuration not stated)	5.9	-0.1	15.0	nt
COc1cc(OC)c(N(C)C(=O)c2cn(C)c(=O)c3cc(OC)c(OC)cc23)cc1Cl	-6.0	126.6*	1.1	0.2
CC1(C)CC(=O)C(N=Nc2ccc(Cl)cc2)=C(O)C1	12.8	nt	nt	-4.5
CCn1c(/C=C/c2c[nH]c3ccccc23)nc2ccccc2c1=O	113.6*	nt	nt	8.9
CSc1nc2ccc(NC(=O)c3ccc(=O)[nH]c3)cc2s1	-8.2	-2.4	-7.5	-2.2
COc1ccc(-c2cc(C(=O)NCc3cccs3)no2)cc1	91.8*	nt	nt	?
COc1ccc2c3c([nH]c2c1)[C@H](CO)N(C(=O)Nc1ccc(F)cc1)CC31CCN(S(=O)(=O)c2cccs2)CC1	nt	nt	2.9	nt
O=C(Cc1cccs1)N/N=C/C(Br)=C/c1ccccc1	107.1*	-0.3	-80.9	nt
CC(C)c1ccc(CNc2nnnn2C)cc1	nt	-0.3	nt	0.8
Cc1cc(C(=O)N/N=C/c2ccc3c(c2)OCO3)c(C)o1	50.1	-3.0	12.7	4.7
COc1ccc2cc(-c3ccn[nH]3)ccc2c1	34.7	-0.3	nt	35.3*
CN(C)CCCNc1ncnc2scc(-c3ccccc3)c12	1.0	nt	-6.8	40.0*
CC(C)NC(=O)Nc1cccc2c1O[C@@H](CN(C)C(=O)Nc1ccccc1)[C@@H](C)CN([C@@H](C)CO)C2=O	nt	103.0*	4.7	nt
CCC(=O)N1C[C@H](C)[C@@H](OC)CN(C)C(=O)c2cc(NC(=O)c3ccc(F)cc3)ccc2OC[C@H]1C	nt	-0.1	-3.3	nt
SMILES	MITF act	Cneo AK release	PGC1a acetyl inh	Wnt act
CN(/N=C/c1ccc(Cl)cc1Cl)c1ncc(Cl)cc1C(F)(F)F	-10.0	3.0	0.3	11.2
CC(C)(C)N=Cc1cc(-c2ccccc2)sc1O	nt	0.4	-3.8	62.9*
O=C(NCCO)c1ccc2c3n(nc2c1)-c1ccccc1CO3	72.8	0.3	5.9	36.5*
CNC(=O)C[C@@H]1CC[C@H]2[C@H](COc3ccc(NC(=O)NC(C)C)cc3C(=O)N2C)O1	nt	1.8	4.3	nt
COC(=O)N=Nc1c(O)[nH]c2ccc(Br)cc12	-11.6	-5.8	-27.9	52.9*
CC(=O)Nc1ccc2oc(-c3ccccc3Br)nc2c1	3.9	-10.0	nt	nt
Cc1occc1C(=O)N/N=C/c1ccc(OCc2ccccc2)cc1	nt	nt	-7.9	37.7*
Cc1cc(Br)ccc1OCc1nnc(-c2ccccc2)o1	nt	-1.3	-0.7	25.5
Cc1nc2sc(C(=O)Nc3ccccc3)c(N)c2c(C)c1[N+](=O)[O-]	44.7	nt	-11.0	36.3*
O=C(COC(=O)c1ccc(S(=O)(=O)N2CCOCC2)cc1)NC1CCCCCCC1	-0.9	4.9	-6.2	89.2*
Cc1ccc(/C=N/NC(=O)c2ccco2)cc1	nt	-1.5	14.8	39.4*
CC(=O)Nc1nc(COc2ccccc2)cs1	72.7	-4.4	3.7	nt
Cn1cc(CCNC(=O)c2ccc3nc(Cc4ccccc4F)oc3c2)cn1	125.1*	-1.5	-2.5	32.8*
C(=N\Nc1nccc(-c2cccnc2)n1)/c1ccccc1	nt	-2.3	-3.6	48.7*
COc1ccc(-c2nnc(SCCc3ccccc3)n2N)cc1	17.9	1.0	-9.9	3.9
Cc1ccc(-n2nc3ccc(N)cc3n2)cc1	-3.8	0.8	?	nt
CCCNC(=O)N1C[C@@H](C)[C@H](OC)CN(C)C(=O)c2cc(NC(=O)C3CCC3)ccc2OC[C@@H]1C	nt	nt	-6.0	nt
CO[C@H]1CN(C)C(=O)c2ccc(NC(=O)C3CCCC3)cc2OC[C@@H](C)N(CC2CC2)C[C@H]1C	nt	6.8	-8.1	nt
c1ccc(CCNc2ncnc3ccccc23)cc1	22.9	nt	nt	15.0
CO[C@@H]1CN(C)C(=O)c2cc(NS(C)(=O)=O)ccc2OC[C@@H](C)N(Cc2cccnc2)C[C@@H]1C	nt	nt	4.2	nt
O=C(Nc1cccc(Cl)c1Cl)c1csc([C@H]2C[C@H](O)[C@@H](CO)O2)n1	nt	-0.4	16.8	42.1*
O=C(Nc1cccc(-c2ccc(N3CCOCC3)nn2)c1)c1cccc(Cl)c1	nt	-2.0	nt	34.6*
CO[C@@H](CN(C)Cc1ccc2c(c1)OCO2)[C@@H](C)CN(C(=O)c1ccccc1)[C@H](C)CO	nt	95.7*	2.7	nt
O=C(CCN1CCC(c2ccccc2)C1)c1cccs1 (configuration not stated)	3.5	nt	nt	6.2
CC(C)=CC(=O)Nc1ccc(Br)cc1	107.2*	nt	nt	-2.7
SMILES	MITF act	Cneo AK release	PGC1a acetyl inh	Wnt act
O=C(N[C@H]1CC[C@H](CCNC(=O)C2CCCC2)O[C@H]1CO)c1ccccn1	nt	-5.6	4.2	nt
O=S(=O)(c1ccc(Cl)cc1)c1snnc1-c1ccccc1	-82.4	-4.1	41.8*	nt
C[C@@H]1CN([C@H](C)CO)C(=O)c2cccc(NS(=O)(=O)c3ccc(F)cc3)c2O[C@@H]1CN(C)Cc1ccc(-c2ccccc2)cc1	nt	21.7	3.0	nt
COc1ccc(NC(=O)Nc2ccc(F)c(Cl)c2)cc1	127.1*	nt	nt	44.6*
COc1cccc(S(=O)(=O)N(C)C[C@@H]2Oc3ncc(-c4cccc(F)c4)cc3C(=O)N([C@H](C)CO)C[C@@H]2C)c1	nt	112.4*	15.7	nt
O=C(NNS(=O)(=O)c1ccccc1)C1CCN(S(=O)(=O)c2ccccc2)CC1	11.6	-0.1	-1.9	42.3*
O=C(OCC(=O)N1CCOCC1)c1ccc2ccccc2c1O	49.7	-0.3	-4.1	42.5*

Compound activity from PubChem.
